Measurements taken from ChEMBL document CHEMBL3525991, “Metabolic transformation of antitumor acridinone C-1305 but not C-1311 via selective cellular expression of UGT1A10 increases cytotoxic response: implications for clinical use” (Drug Metab Dispos, 2013).
The source made the active and inactive calls. The calls are words filed in the database; no cut-off is given here.

Experiments:
[1] = biological target: T1, UDP-glucuronosyltransferase 1A10 (Homo sapiens, UniProt Q9HAW8); assay: Drug metabolism in human KB3 cells overexpressing human UGT1A10 assessed as enzyme-mediated metabolites formation at 30 uM for 24 to 72 hrs by HPLC analysis; format: ADME, cell-based; details: kb3, 30 µM
T1 sequence (Q9HAW8 whole entry): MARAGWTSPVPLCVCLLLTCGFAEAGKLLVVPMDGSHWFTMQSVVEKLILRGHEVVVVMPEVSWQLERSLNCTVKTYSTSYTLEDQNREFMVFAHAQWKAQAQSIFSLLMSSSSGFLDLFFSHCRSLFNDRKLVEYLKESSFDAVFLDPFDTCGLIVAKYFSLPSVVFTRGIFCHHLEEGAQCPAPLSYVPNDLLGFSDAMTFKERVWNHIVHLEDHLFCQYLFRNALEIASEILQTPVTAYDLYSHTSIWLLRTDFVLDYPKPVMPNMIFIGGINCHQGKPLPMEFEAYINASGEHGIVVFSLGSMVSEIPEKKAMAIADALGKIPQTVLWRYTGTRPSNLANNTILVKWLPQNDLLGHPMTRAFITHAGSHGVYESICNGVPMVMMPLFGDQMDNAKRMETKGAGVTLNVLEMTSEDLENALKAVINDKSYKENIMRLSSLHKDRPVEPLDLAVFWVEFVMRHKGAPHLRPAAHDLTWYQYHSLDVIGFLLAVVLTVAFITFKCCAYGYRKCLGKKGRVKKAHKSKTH
Procedure, shortened: (§1)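 Untransfected KB-3, or cells electroporated 24 h earlier with UGT1A10 or UGT2B4 plasmid, grown to 80% confluence and treated with 30 μM drug for 24, 48 or 72 h. Cells plus medium collected, washed, sonicated in ice-cold 60% methanol. Reverse-phase HPLC at 1 ml/min in 50 mM ammonium formate pH 3.2, with a 15–80% methanol gradient over 25 min, then to 100%. Positive-ion ESI-MS.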

[2] = Cell cycle arrest in human KB3 cells assessed as distribution at S phase at 3 uM after 24 hrs by propidium iodide staining-based FACS flow cytometric analysis; format: functional
[3] = Cell cycle arrest in human KB3 cells overexpressing human UGT1A10 assessed as distribution at subG1 DNA content at 3 uM after 24 hrs by propidium iodide staining-based FACS flow cytometric analysis (reference value: 3.4%); format: functional; details: in the assay text read “72 hrs” for “24 hrs”
Procedure, shortened: (§2)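 KB-3 cells were electroporated with a UGT1A10 expression plasmid (140 V, 250 μF), co-transfected with GFP, and used 24 h later. At 80% confluence they received 8 μM or 3 μM compound, or 0.1% DMSO, for 24–72 h. Cells were fixed in ice-cold 70% ethanol, stained with PI/RNase for 30 min in the dark, and analysed by flow cytometry for DNA content; at least two experiments.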

[4] = Cytotoxicity against human KB3 cells expressing human UGT2B4 assessed as decrease in cell viability after 72 hrs by MTT assay; format: functional, cell-based; details: KB3, 72 h
Procedure, shortened: (§3)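 KB-3 cells electroporated with 5 μg plasmid (UGT1A10-pcDNA3.1, UGT2B4-pIRES or empty pcDNA3.1), cotransfected with GFP (140 V, 250 μF). Used 24 h later at 2000/well. Next day, drug up to 10 μM in 0.1% DMSO for 72 h. MTT read at 540 nm after 4 h. Triplicates, relative to vehicle. IC50 is 50% of control absorbance.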

[5] = Cell cycle arrest in human KB3 cells assessed as distribution at M phase at 3 uM after 24 hrs by propidium iodide staining-based FACS flow cytometric analysis; format: functional
[6] = Cytotoxicity against human KB3 cells expressing pcDNA3.1 assessed as decrease in cell viability after 72 hrs by MTT assay; format: functional, cell-based; details: KB3, 72 h; procedure, shortened: as §3
[7] = Cell cycle arrest in human KB3 cells overexpressing human UGT1A10 assessed as accumulation of cells with 4N DNA content at 3 uM after 24 to 72 hrs by propidium iodide staining-based FACS flow cytometric analysis; format: functional; procedure, shortened: as §2
[8] = biological target: T1, UDP-glucuronosyltransferase 1A10; assay: Drug metabolism in human KB3 cells overexpressing human UGT1A10 assessed as enzyme-mediated metabolites formation at 30 uM for 24 to 72 hrs by HPLC analysis and electrospray ionization-mass spectrometry; format: ADME, cell-based; details: kb3, 30 µM; procedure, shortened: as §1
[9] = Cell cycle arrest in human KB3 cells assessed as distribution at subG1 DNA content at 3 uM after 72 hrs by propidium iodide staining-based FACS flow cytometric analysis (reference value: 3.4%)
[10] = Cell cycle arrest in human KB3 cells assessed as distribution at G2 phase at 3 uM after 24 hrs by propidium iodide staining-based FACS flow cytometric analysis; format: functional
[11] = Cytotoxicity against human KB3 cells assessed as decrease in cell viability after 72 hrs by MTT assay; format: functional, cell-based; details: KB3, 72 h
Procedure, shortened: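 KB-3 (HeLa variant) cells, untransfected, in DMEM with 10% FBS at 37 °C, 5% CO2, seeded 2000/well. Next day, drug added at concentrations up to 10 μM, final 0.1% DMSO; vehicle controls. MTT read at 540 nm after 4 h, following DMSO solubilisation. Triplicate points, relative to vehicle. IC50 is the concentration giving 50% of control absorbance. Repeated independently.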

[12] = Drug metabolism in human KB3 cells assessed as retention time at 30 uM for 24 to 72 hrs by HPLC analysis; format: ADME, cell-based; details: kb3, 30 µM; procedure, shortened: as §1
[13] = biological target: T2, UDP-glucuronosyltransferase 2B4 (Homo sapiens, UniProt P06133); assay: Drug metabolism in human KB3 cells overexpressing human UGT2B4 assessed as enzyme-mediated metabolites formation at 30 uM for 24 to 72 hrs by HPLC analysis; format: ADME, cell-based; details: kb3, 30 µM; procedure, shortened: as §1
T2 sequence (P06133 whole entry): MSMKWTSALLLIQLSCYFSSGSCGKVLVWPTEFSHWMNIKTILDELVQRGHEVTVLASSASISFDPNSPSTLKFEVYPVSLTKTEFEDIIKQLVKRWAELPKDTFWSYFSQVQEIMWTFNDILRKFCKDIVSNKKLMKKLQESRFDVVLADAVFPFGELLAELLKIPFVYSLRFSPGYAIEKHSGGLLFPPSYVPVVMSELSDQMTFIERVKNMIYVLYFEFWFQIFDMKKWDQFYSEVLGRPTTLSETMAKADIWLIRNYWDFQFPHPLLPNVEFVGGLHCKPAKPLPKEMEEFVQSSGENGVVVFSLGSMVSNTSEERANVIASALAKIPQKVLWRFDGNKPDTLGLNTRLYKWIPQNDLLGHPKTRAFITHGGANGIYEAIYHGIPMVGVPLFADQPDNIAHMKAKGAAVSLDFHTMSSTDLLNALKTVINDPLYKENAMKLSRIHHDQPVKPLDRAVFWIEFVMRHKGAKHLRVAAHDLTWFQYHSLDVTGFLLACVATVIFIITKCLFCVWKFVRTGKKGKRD

[14] = Cytotoxicity against human KB3 cells expressing human UGT1A10 assessed as decrease in cell viability after 72 hrs by MTT assay; format: functional, cell-based; details: KB3, 72 h; procedure, shortened: as §3
[15] = Cell cycle arrest in human KB3 cells assessed as distribution at G2/M phase at 8 uM after 24 hrs by propidium iodide staining-based FACS flow cytometric analysis; format: functional
[16] = Cell cycle arrest in human KB3 cells overexpressing human UGT1A10 assessed as accumulation of cells with 4N DNA content at 8 uM after 24 to 72 hrs by propidium iodide staining-based FACS flow cytometric analysis; format: functional; procedure, shortened: as §2
[17] = Cell cycle arrest in human KB3 cells assessed as distribution at subG1 DNA content at 8 uM after 72 hrs by propidium iodide staining-based FACS flow cytometric analysis (reference value: 3.4%); format: functional
[18] = Cell cycle arrest in human KB3 cells overexpressing human UGT1A10 assessed as distribution at subG1 DNA content at 8 uM after 24 hrs by propidium iodide staining-based FACS flow cytometric analysis (reference value: 3.4%); format: functional; details: in the assay text read “72 hrs” for “24 hrs”; procedure, shortened: as §2
[19] = Cell cycle arrest in human KB3 cells assessed as distribution at S phase at 8 uM after 24 hrs by propidium iodide staining-based FACS flow cytometric analysis; format: functional
[20] = Cell cycle arrest in human KB3 cells assessed as distribution at G2 phase at 8 uM after 48 to 72 hrs by propidium iodide staining-based FACS flow cytometric analysis; format: functional
[21] = Cell cycle arrest in human KB3 cells assessed as reduction of cells at G1 phase at 8 uM after 24 hrs by propidium iodide staining-based FACS flow cytometric analysis; format: functional
[22] = Cell cycle arrest in human KB3 cells assessed as distribution at M phase at 8 uM after 48 to 72 hrs by propidium iodide staining-based FACS flow cytometric analysis; format: functional

SMILES: CCN(CC)CCNc1ccc2ncn3c4ccc(O)cc4c(=O)c1c23.Cl
- Drug metabolism [1]: metabolite_detected
- Activity [2]: Active
- Activity [3]: 22.4%
- IC50 [4]: 0.113 µM
- Activity [5]: Active
- IC50 [6]: 0.102 µM
- Activity [7]: Active
- Drug metabolism [8]: metabolite_detected
- Activity [9]: 16.9%
- Activity [10]: Active
- IC50 [11]: 0.106 µM
- Retention_time [12]: 15 min
- Drug metabolism [13]: metabolite_not_detected
- IC50 [14]: 0.131 µM

SMILES: CN(C)CCCNc1ccc2nnn3c4ccc(O)cc4c(=O)c1c23.Cl
- Activity [15]: Active
- Drug metabolism [1]: metabolite_detected
- Activity [16]: Active
- Activity [17]: 18.7%
- IC50 [4]: 0.261 µM
- Activity [18]: 37.2%
- IC50 [6]: 0.26 µM
- Drug metabolism [8]: metabolite_detected
- IC50 [11]: 0.263 µM
- Retention_time [12]: 18 min
- Drug metabolism [13]: metabolite_not_detected
- Activity [19]: Active
- Activity [20]: Active
- IC50 [14]: 0.18 µM
- Activity [21]: Active
- Activity [22]: Active
